Reference: ChEMBL document CHEMBL1147085, “Metabolism and pharmacokinetics of a novel Src kinase inhibitor TG100435 ([7-(2,6-dichloro-phenyl)-5-methyl-benzo[1,2,4]triazin-3-yl]-[4-(2-pyrrolidin-1-yl-ethoxy)-phenyl]-amine) and its active N-oxide metabolite TG100855 …” (Drug Metab Dispos, 2007)

What was measured:
[1] = test system: Rattus norvegicus; assay: AUC (0 to infinity) in Sprague-Dawley rat assessed as AUC of ([7-(2,6-Dichloro-phenyl)-5-methyl-benzo[1,2,4]triazin-3-yl]-[4-(2-pyrrolidin-1-yl-ethoxy)-phenyl]-amine) at 25 mg/kg, po; details: in vivo
[2] = AUC (0 to infinity) in BALB/c mouse at 5 mg/kg, iv; format: ADME, organism-based; parameters: time infinity, dose 5 mg/kg, route intravenous; details: plasma
Summary of the method: (§1)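 Male BALB/c mice (~25 g); fasted overnight for single p.o. dosing, not fasted for i.v. or i.p. dosing. Composite blood sampling, n=3 per time point: 5, 15, 30 min, 1, 3, 6, 24, 48 hr after i.v. dose; 0.5, 1, 3, 5, 8, 24, 30, 48 hr after p.o. or i.p. dose. Heparinized plasma, both parent and N-oxide measured by LC/MS/MS (MRM 494.2/98.1 and 510.2/98.1); non-compartmental analysis, AUC by linear trapezoidal rule.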

[3] = AUC (0 to infinity) in BALB/c mouse at 25 mg/kg, po; format: ADME, organism-based; parameters: time infinity, dose 25 mg/kg, route oral; details: plasma
Summary of the method: as §1

[4] = test system: Mus musculus; assay: Tmax in BALB/c mouse assessed as Tmax of ([7-(2,6-Dichloro-phenyl)-5-methyl-benzo[1,2,4]triazin-3-yl]-[4-(2-pyrrolidin-1-yl-ethoxy)-phenyl]-amine) at 25 mg/kg, po; details: in vivo
[5] = Drug level in BALB/c mouse plasma at 5 mg/kg, iv; format: ADME, organism-based; parameters: dose 5 mg/kg, route intravenous
Summary of the method: as §1

[6] = test system: Mus musculus; assay: AUC (0 to infinity) in BALB/c mouse assessed as AUC of ([7-(2,6-Dichloro-phenyl)-5-methyl-benzo[1,2,4]triazin-3-yl]-[4-(2-pyrrolidin-1-yl-ethoxy)-phenyl]-amine) at 5 mg/kg, ip; format: ADME, organism-based, Plasma; parameters: time infinity, dose 5 mg/kg, route intraperitoneal; details: in vivo
Summary of the method: as §1

[7] = test system: Rattus norvegicus; assay: AUC (0 to last) in Sprague-Dawley rat assessed as AUC of ([7-(2,6-Dichloro-phenyl)-5-methyl-benzo[1,2,4]triazin-3-yl]-[4-(2-pyrrolidin-1-yl-ethoxy)-phenyl]-amine) at 25 mg/kg, po; details: in vivo
[8] = Half life in Sprague-Dawley rat at 5 mg/kg, iv; format: ADME, organism-based; parameters: dose 5 mg/kg, route intravenous; details: in vivo
[9] = AUC (0 to infinity) in BALB/c mouse at 5 mg/kg, ip; format: ADME, organism-based; parameters: time infinity, dose 5 mg/kg, route intraperitoneal; details: plasma
Summary of the method: as §1

[10] = Volume of distribution in Sprague-Dawley rat at 5 mg/kg, iv; format: ADME, organism-based; parameters: dose 5 mg/kg, route intravenous; details: in vivo
[11] = Half life in Sprague-Dawley rat at 5 mg/kg, ip; format: ADME, organism-based; parameters: dose 5 mg/kg, route intraperitoneal; details: in vivo
[12] = AUC (0 to infinity) in Sprague-Dawley rat at 5 mg/kg, iv; format: ADME, organism-based; parameters: time infinity, dose 5 mg/kg, route intravenous; details: plasma
[13] = test system: Mus musculus; assay: Bioavailability in BALB/c mouse assessed as bioavailability of ([7-(2,6-Dichloro-phenyl)-5-methyl-benzo[1,2,4]triazin-3-yl]-[4-(2-pyrrolidin-1-yl-ethoxy)-phenyl]-amine) at 25 mg/kg, po; details: in vivo
[14] = AUC (0 to last) in Sprague-Dawley rat at 25 mg/kg, po; format: ADME, organism-based; parameters: time 0 - last, dose 25 mg/kg, route oral; details: plasma
[15] = test system: Mus musculus; assay: Volume of distribution in BALB/c mouse at 5 mg/kg, ip; format: ADME, organism-based; parameters: dose 5 mg/kg, route intraperitoneal; details: in vivo
Summary of the method: as §1

[16] = Drug level in Sprague-Dawley rat plasma at 5 mg/kg, iv; format: ADME, organism-based; parameters: dose 5 mg/kg, route intravenous
[17] = test system: Rattus norvegicus; assay: Volume of distribution in Sprague-Dawley rat at 5 mg/kg, ip; format: ADME, organism-based; parameters: dose 5 mg/kg, route intraperitoneal; details: in vivo
[18] = test system: Rattus norvegicus; assay: Drug level in Sprague-Dawley rat plasma at 5 mg/kg, ip; format: ADME, organism-based; parameters: dose 5 mg/kg, route intraperitoneal; details: in vivo
[19] = test system: Mus musculus; assay: Drug level in BALB/c mouse plasma at 5 mg/kg, ip; format: ADME, organism-based; parameters: dose 5 mg/kg, route intraperitoneal; details: in vivo
Summary of the method: as §1

[20] = test system: Mus musculus; assay: AUC (0 to infinity) in BALB/c mouse assessed as AUC of ([7-(2,6-Dichloro-phenyl)-5-methyl-benzo[1,2,4]triazin-3-yl]-[4-(2-pyrrolidin-1-yl-ethoxy)-phenyl]-amine) at 5 mg/kg, iv; format: ADME, organism-based, Plasma; parameters: time infinity, dose 5 mg/kg, route intravenous; details: in vivo
Summary of the method: as §1

[21] = AUC (0 to infinity) in Sprague-Dawley rat at 25 mg/kg, po; format: ADME, organism-based; parameters: time infinity, dose 25 mg/kg, route oral; details: plasma
[22] = AUC (0 to infinity) in Sprague-Dawley rat at 5 mg/kg, ip; format: ADME, organism-based; parameters: time infinity, dose 5 mg/kg, route intraperitoneal; details: plasma
[23] = test system: Mus musculus; assay: AUC (0 to infinity) in BALB/c mouse assessed as AUC of ([7-(2,6-Dichloro-phenyl)-5-methyl-benzo[1,2,4]triazin-3-yl]-[4-(2-pyrrolidin-1-yl-ethoxy)-phenyl]-amine) at 25 mg/kg, po; details: in vivo
[24] = test system: Rattus norvegicus; assay: AUC (0 to infinity) in Sprague-Dawley rat assessed as AUC of ([7-(2,6-Dichloro-phenyl)-5-methyl-benzo[1,2,4]triazin-3-yl]-[4-(2-pyrrolidin-1-yl-ethoxy)-phenyl]-amine) at 5 mg/kg, ip; format: ADME, organism-based, Plasma; parameters: time infinity, dose 5 mg/kg, route intraperitoneal; details: in vivo

## Cc1cc(-c2c(Cl)cccc2Cl)cc2nnc(Nc3ccc(OCC[N+]4([O-])CCCC4)cc3)nc12
[1]
  AUC: 906 ng·h/mL
[2]
  AUC(0-inf): 5350 ng·h/mL
[3]
  AUC(0-inf): 939 ng·h/mL
[4]
  Tmax: 7 h
[5]
  C0: 9030 ng/mL
[6]
  AUC: 1400 ng·h/mL
[7]
  AUC: 881 ng·h/mL
[8]
  half-life: 1.6 h
[9]
  AUC(0-inf): 6520 ng·h/mL
[10]
  Vd: 1.9 L/kg
[11]
  half-life: 2.3 h
[12]
  AUC(0-inf): 6050 ng·h/mL
[13]
  F: 6.8%
[14]
  AUC(0-t): 467 ng·h/mL
[15]
  Vd: 2.6 L/kg
[16]
  C0: 12200 ng/mL
[17]
  Vd: 3.3 L/kg
[18]
  C0: 1080 ng/mL
[19]
  C0: 4100 ng/mL
[20]
  AUC: 1390 ng·h/mL
[21]
  AUC(0-inf): 470 ng·h/mL
[22]
  AUC(0-inf): 4990 ng·h/mL
[23]
  AUC: 1760 ng·h/mL
[24]
  AUC: 498 ng·h/mL
